Measured values from ChEMBL document CHEMBL2346589, “Fragment-based drug discovery of 2-thiazolidinones as inhibitors of the histone reader BRD4 bromodomain” (J Med Chem, 2013).
Each block holds one molecule with its values, some of them ahead of it.

Legend:
[1] = target: T1, Bromodomain-containing protein 4 (Homo sapiens, UniProt O60885); assay: Inhibition of bromodomain BRD4-mediated c-myc mRNA expression in human HT-29 cells at 10 uM after 24 hrs by RT-qPCR analysis relative to control; assay type: cell-based
In short: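 HT-29 cells (McCoy's 5A, 10% FBS, 37 °C, 5% CO2) seeded in six-well plates overnight, then exposed 24 h to compound at 10 μM final (DMSO stock diluted in saline). Total RNA extracted with Trizol, reverse-transcribed, and quantified by RT-qPCR. c-myc levels normalised to β-actin and expressed relative to untreated control. Three independent experiments, mean ± SD.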

[2] = target: T1, Bromodomain-containing protein 4; assay: Displacement of FITC-labeled (+)-JQ1 from bromodomain BRD4(1) (unknown origin) expressed in Escherichia coli BL21(DE3) after 4 hrs by fluorescence anisotropy assay
In short: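 BRD4(1), His6-tagged, expressed in E. coli BL21(DE3) codon plus RIL, Ni-NTA purified, tag removed with TEV, then gel filtration. Varied compound concentrations, DMSO 5‰ final. 4 h equilibration in the dark at room temperature. IC50 from two independent experiments.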

HT-29 = assay: Growth inhibition of human HT-29 cells after 72 hrs by sulforhodamine B assay; assay type: functional; settings: HT-29, 72 h
In short: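 HT-29 cells in McCoy's 5A with 10% FBS at 37 °C, 5% CO2. DMSO stocks (0.01 mol/L) diluted in normal saline. Graded concentrations applied in triplicate for 72 h, then SRB staining with A560 read-out. Inhibition rate from A560 treated/control. GI50 from four independent experiments, mean ± SD.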

[3] = target: T1, Bromodomain-containing protein 4; assay: Displacement of FITC-labeled (+)-JQ1 from bromodomain BRD4(1) (unknown origin) expressed in Escherichia coli BL21(DE3) at 50 uM after 4 hrs by fluorescence anisotropy assay relative to control
In short: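 Same BRD4(1) fluorescence anisotropy competition set-up: 45 nM protein, 5 nM FITC-(+)-JQ1 tracer, HEPES pH 7.4/CHAPS buffer, 4 h in the dark at room temperature, ex 485/em 530 nm. Single ligand concentration of 50 μM, reported as percent inhibition.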

CYP2C19 = CYP2C19 (Homo sapiens, UniProt P33261); assay: Inhibition of CYP2C19 (unknown origin)-mediated mephenytoin metabolite conversion at 10 uM after 20 mins relative to control; assay type: ADME; settings: probe mephenytoin
In short: (§1)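 Human liver microsomes at 0.2 mg/mL in 100 mM phosphate pH 7.4 with 1 mM NADPH. Probe cocktail: midazolam 10 μM, dextromethorphan 10 μM, diclofenac 20 μM, phenacetin 100 μM, mephenytoin 100 μM. Test compound at 10 μM; PBS as negative control. 5 min preincubation at 37 °C, then 20 min reaction started with an NADPH-generating system. Metabolite formation expressed relative to PBS.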

CYP1A2 = target: T2, CYP1A2 (Homo sapiens, UniProt P05177); assay: Inhibition of CYP1A2 (unknown origin)-mediated phenacetin metabolite conversion at 10 uM after 20 mins relative to control; assay type: ADME; settings: probe phenacetin; in short: as §1
T2 sequence (P05177 whole entry): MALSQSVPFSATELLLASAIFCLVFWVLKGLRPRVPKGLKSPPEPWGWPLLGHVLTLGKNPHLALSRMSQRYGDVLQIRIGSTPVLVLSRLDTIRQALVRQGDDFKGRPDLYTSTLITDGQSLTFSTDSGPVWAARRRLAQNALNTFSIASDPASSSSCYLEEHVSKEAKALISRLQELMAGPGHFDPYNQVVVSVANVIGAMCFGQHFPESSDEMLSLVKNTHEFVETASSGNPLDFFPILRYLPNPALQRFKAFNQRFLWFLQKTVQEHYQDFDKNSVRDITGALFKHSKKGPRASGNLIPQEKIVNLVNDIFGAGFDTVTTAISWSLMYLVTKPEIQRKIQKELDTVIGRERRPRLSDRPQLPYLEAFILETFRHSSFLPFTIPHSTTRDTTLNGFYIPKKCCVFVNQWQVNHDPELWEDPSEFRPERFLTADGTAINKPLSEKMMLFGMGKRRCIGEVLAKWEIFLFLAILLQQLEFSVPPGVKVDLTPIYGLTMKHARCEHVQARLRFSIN

CYP2D6 = CYP2D6 (Homo sapiens, UniProt P10635); assay: Inhibition of CYP2D6 (unknown origin)-mediated dextromethorphan metabolite conversion at 10 uM after 20 mins relative to control; assay type: ADME; settings: probe dextromethorphan; in short: as §1
[4] = Intrinsic clearance in mouse liver microsomes at 1 uM after 5 mins by LC/MS/MS analysis; assay type: ADME, Microsome; settings: read-out: CLH
CYP2C9 = CYP2C9 (Homo sapiens, UniProt P11712); assay: Inhibition of CYP2C9 (unknown origin)-mediated diclofenac metabolite conversion at 10 uM after 20 mins relative to control; assay type: ADME; settings: probe diclofenac; in short: as §1
CYP3A4 = CYP3A4 (Homo sapiens, UniProt P08684); assay: Inhibition of CYP3A4 (unknown origin)-mediated midazolam metabolite conversion at 10 uM after 20 mins relative to control; assay type: ADME; settings: probe midazolam; in short: as §1
[5] = Intrinsic clearance in human liver microsomes at 1 uM after 5 mins by LC/MS/MS analysis; assay type: ADME, Microsome; settings: read-out: CLH
In short: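 Liver microsomes at 0.5 mg/mL with 1 μM compound in 0.1 M phosphate pH 7.4, 1 mM EDTA, 5 mM MgCl2. Preincubated 5 min at 37 °C, then started with 1 mM NADPH. Sampled at 0, 5, 10 and 30 min, quenched with cold acetonitrile. Parent remaining measured by LC/MS/MS.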

Chain of CYP2C19 (P33261 whole entry): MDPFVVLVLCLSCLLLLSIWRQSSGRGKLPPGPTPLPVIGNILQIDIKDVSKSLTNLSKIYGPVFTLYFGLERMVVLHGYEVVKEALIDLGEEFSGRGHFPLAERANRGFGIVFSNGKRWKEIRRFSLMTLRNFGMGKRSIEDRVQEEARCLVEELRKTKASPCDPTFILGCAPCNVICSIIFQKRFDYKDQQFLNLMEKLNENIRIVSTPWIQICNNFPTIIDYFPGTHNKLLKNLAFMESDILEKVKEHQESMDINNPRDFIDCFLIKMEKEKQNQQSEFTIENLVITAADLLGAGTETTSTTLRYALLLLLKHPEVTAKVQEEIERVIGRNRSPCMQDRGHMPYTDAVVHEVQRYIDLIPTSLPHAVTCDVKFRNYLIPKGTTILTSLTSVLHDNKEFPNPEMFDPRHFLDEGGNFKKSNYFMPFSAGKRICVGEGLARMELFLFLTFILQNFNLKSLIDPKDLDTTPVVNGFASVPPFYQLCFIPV
Chain of CYP3A4 (P08684 whole entry): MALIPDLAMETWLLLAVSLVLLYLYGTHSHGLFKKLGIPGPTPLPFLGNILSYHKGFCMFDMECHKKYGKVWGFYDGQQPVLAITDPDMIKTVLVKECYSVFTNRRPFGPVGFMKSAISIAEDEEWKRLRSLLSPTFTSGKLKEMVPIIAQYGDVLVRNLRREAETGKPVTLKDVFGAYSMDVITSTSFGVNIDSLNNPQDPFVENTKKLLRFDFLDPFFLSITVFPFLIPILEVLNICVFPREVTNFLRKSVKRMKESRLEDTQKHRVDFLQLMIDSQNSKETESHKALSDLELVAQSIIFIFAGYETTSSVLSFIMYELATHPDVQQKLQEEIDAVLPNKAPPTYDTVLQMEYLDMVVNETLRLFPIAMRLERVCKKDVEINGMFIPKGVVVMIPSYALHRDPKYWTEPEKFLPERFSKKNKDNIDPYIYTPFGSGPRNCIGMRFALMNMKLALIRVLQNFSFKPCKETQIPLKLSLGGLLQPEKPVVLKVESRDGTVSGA
Chain of CYP2C9 (P11712 whole entry): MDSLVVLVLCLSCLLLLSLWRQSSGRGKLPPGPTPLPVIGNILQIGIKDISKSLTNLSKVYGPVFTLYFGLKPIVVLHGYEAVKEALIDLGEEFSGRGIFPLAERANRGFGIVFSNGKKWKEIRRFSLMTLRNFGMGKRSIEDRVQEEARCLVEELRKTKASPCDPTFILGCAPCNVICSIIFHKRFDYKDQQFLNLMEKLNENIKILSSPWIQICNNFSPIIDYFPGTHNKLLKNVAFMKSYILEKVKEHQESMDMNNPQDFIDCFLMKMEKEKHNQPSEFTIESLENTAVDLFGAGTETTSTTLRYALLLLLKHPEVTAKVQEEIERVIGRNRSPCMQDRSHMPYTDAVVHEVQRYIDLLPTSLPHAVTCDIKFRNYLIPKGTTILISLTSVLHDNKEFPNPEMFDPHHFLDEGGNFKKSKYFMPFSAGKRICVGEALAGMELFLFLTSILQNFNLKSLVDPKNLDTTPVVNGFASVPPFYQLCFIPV
Chain of CYP2D6 (P10635 whole entry): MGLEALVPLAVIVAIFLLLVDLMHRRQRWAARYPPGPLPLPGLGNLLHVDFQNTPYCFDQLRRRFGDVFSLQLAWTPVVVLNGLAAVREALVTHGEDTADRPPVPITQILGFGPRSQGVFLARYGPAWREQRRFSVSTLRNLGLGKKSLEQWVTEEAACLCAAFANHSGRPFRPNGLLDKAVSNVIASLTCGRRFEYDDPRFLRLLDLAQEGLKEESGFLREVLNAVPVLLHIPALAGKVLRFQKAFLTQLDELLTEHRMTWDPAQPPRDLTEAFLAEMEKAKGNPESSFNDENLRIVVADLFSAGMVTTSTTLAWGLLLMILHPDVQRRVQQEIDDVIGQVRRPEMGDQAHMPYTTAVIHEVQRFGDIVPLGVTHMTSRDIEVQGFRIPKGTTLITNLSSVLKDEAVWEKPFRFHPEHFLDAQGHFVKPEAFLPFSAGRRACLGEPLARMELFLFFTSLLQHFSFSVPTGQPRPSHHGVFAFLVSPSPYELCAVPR

SMILES: Cc1noc(C)c1-c1ccccc1
inhibition [1]: > 50%
IC50 [2]: 0.8 µM
GI50 (HT-29): 22.5 µM

SMILES: O=c1[nH]c(-c2cccc(NS(=O)(=O)c3cccc4cccnc34)c2)cs1
inhibition [3]: 45.7%

SMILES: O=C(CCc1ccccc1)Nc1cc(NS(=O)(=O)c2cccs2)cc(-c2csc(=O)[nH]2)c1
IC50 [2]: 0.57 µM

SMILES: CCCC(=O)Nc1cc(NS(=O)(=O)c2cccs2)cc(-c2csc(=O)[nH]2)c1
IC50 [2]: 0.79 µM

SMILES: O=c1[nH]c(-c2cccc(NCCc3ccccc3)c2)cs1
IC50 [2]: 22.8 µM

SMILES: O=c1[nH]c(-c2cccc(NS(=O)(=O)Cc3ccccc3)c2)cs1
IC50 [2]: 4.1 µM

SMILES: Nc1cc(NS(=O)(=O)c2cccs2)cc(-c2csc(=O)[nH]2)c1
inhibition [1]: > 50%
IC50 [2]: 2.6 µM
GI50 (HT-29): 37.3 µM

SMILES: O=C(Cc1ccccc1)Nc1cccc(-c2csc(=O)[nH]2)c1
inhibition [3]: 45.6%

SMILES: O=C(Cc1ccccc1)Nc1cc(-c2csc(=O)[nH]2)ccc1NS(=O)(=O)c1cccs1
IC50 [2]: 3.5 µM

SMILES: O=c1[nH]c(-c2ccc(NS(=O)(=O)c3cccs3)c(O)c2)cs1
IC50 [2]: 3.3 µM

SMILES: O=c1[nH]c(-c2cccc(Cl)c2)cs1
IC50 [2]: 24 µM

SMILES: CCCC(=O)Nc1cc(-c2csc(=O)[nH]2)ccc1NS(=O)(=O)c1cccs1
IC50 [2]: 2.4 µM

SMILES: Nc1cccc(-c2csc(=O)[nH]2)c1
IC50 [2]: 42 µM

SMILES: O=c1[nH]c(-c2ccc(NS(=O)(=O)c3cccs3)cc2)cs1
inhibition [3]: 38.6%

SMILES: O=C(CCC1CCCCC1)Nc1cc(NS(=O)(=O)c2cccs2)cc(-c2csc(=O)[nH]2)c1
IC50 [2]: 2.2 µM

SMILES: O=C(Nc1cc(NS(=O)(=O)c2cccs2)cc(-c2csc(=O)[nH]2)c1)c1cccs1
inhibition at 20 min, 10 µM (CYP2C19): 39%
inhibition at 20 min, 10 µM (CYP1A2): 29%
inhibition at 20 min, 10 µM (CYP2D6): 20%
microsomal CLint at 1 µM [4]: 52 µL/min/mg
inhibition at 20 min, 10 µM (CYP2C9): 41%
inhibition at 20 min, 10 µM (CYP3A4): 8%
microsomal CLint at 1 µM [5]: 18 µL/min/mg

Continued, values first:

inhibition at 20 min, 10 µM (CYP2C19): 36%
inhibition at 20 min, 10 µM (CYP1A2): 16%
IC50 [2]: 4.1 µM
inhibition at 20 min, 10 µM (CYP2D6): 22%
microsomal CLint at 1 µM [4]: 120 µL/min/mg
inhibition at 20 min, 10 µM (CYP2C9): 34%
inhibition at 20 min, 10 µM (CYP3A4): 17%
microsomal CLint at 1 µM [5]: 24 µL/min/mg
SMILES: O=c1[nH]c(-c2cccc(NS(=O)(=O)c3cccs3)c2)cs1

IC50 [2]: 50.7 µM
SMILES: Nc1cc(N)cc(-c2csc(=O)[nH]2)c1

inhibition [3]: 20.2%
SMILES: O=C(Nc1cc(-c2csc(=O)[nH]2)ccc1NS(=O)(=O)Cc1ccccc1)C1CCCC1

IC50 [2]: 51 µM
SMILES: Nc1ccc(-c2csc(=O)[nH]2)cc1

IC50 [2]: 4.4 µM
SMILES: COc1ccc(S(=O)(=O)Nc2cccc(-c3csc(=O)[nH]3)c2)cc1

IC50 [2]: 2.6 µM
SMILES: O=C(CCc1ccccc1)Nc1cc(-c2csc(=O)[nH]2)ccc1NS(=O)(=O)c1cccs1

IC50 [2]: 2.5 µM
GI50 (HT-29): 63.6 µM
SMILES: O=C(Nc1cc(-c2csc(=O)[nH]2)ccc1NS(=O)(=O)c1cccs1)C1CCCC1

IC50 [2]: 23.8 µM
SMILES: Nc1ccc(-c2csc(=O)[nH]2)cc1O

IC50 [2]: 10 µM
SMILES: O=c1[nH]c(-c2cccc(NS(=O)(=O)c3cccnc3)c2)cs1

IC50 [2]: 3.7 µM
GI50 (HT-29): 47.8 µM
SMILES: O=c1[nH]c(-c2cccc(NS(=O)(=O)c3ccc(F)cc3)c2)cs1
